Assay results of several laboratories.
Compare with care: the assays were run in different laboratories.
WDR5: WD repeat-containing protein 5 (WDR5, Homo sapiens, UniProt P61964)
PRKCE: Protein kinase C epsilon type (PRKCE, Homo sapiens, UniProt Q02156)
OfChi-h: Chitinase (OfChi-h, Ostrinia furnacalis, UniProt Q4AE59)
HDAC7: Histone deacetylase 7 (HDAC7, Homo sapiens, UniProt Q8WUI4)

| SMILES | target | observed | action | technique | tested at | quantity | value |
| --- | --- | --- | --- | --- | --- | --- | --- |
| C[C@@H]1CN(c2ccc(-c3cc(C(=O)NCCOCCOCCOCCOCCNC(=O)Cn4cc(-c5[nH]cc(C(=O)N[C@@H](CC(N)=O)c6ccc(F)c(Cl)c6)c5-c5ccc(Cl)cc5F)cn4)ccc3F)cc2NC(=O)c2c[nH]c(=O)cc2C(F)(F)F)C[C@H](C)N1C | WDR5 | thermal stability |  | DSF | 5.5 µM | ΔTm | 13.4 °C |
| O=C(O)CNc1cccc(CN(Cc2ccc(-n3cccn3)cc2)S(=O)(=O)c2cccnc2)n1 | Beta-2 adrenergic receptor (ADRB2, Homo sapiens, UniProt P07550) | ligand displacement |  | radioligand | 10 µM | inhibition | 12% |
| C[C@@H]1CN(c2ccc(-c3cc(C(=O)NCCOCCOCCOCCOCCOCCOCCOCCOCCOCCNC(=O)/C=C/c4[nH]cc(C(=O)N[C@@H](CC(N)=O)c5ccc(F)c(Cl)c5)c4-c4ccc(Cl)cc4F)ccc3F)cc2NC(=O)c2c[nH]c(=O)cc2C(F)(F)F)C[C@H](C)N1C | WDR5 | thermal stability |  | DSF | 5.5 µM | ΔTm | 8.9 °C |
| CNc1ncc2c(/C=C/C(=O)N3CCC(OC)CC3)nn(Cc3cccc(C(F)(F)F)c3)c2n1 | PRKCE | enzyme activity | inhibitor | radiometric | 1 µM | remaining activity | 99% |
| CCCCc1ccc(CNc2nc(N(C)C)nc(N(C)C)c2/N=N/c2ccc(Cl)cc2)cc1 | OfChi-h | enzyme activity | inhibitor | fluorescence | 1 µM | inhibition | 91.9% |
| COc1cc(-c2cncc3c2CN(C)Cc2cc(N4CCNCC4)ccc2-3)cc(OC)c1OC | Serine/threonine-protein kinase 35 (STK35, Homo sapiens, UniProt Q8TDR2) | enzyme activity | inhibitor |  | 1 µM | remaining activity | 111% |
| CN(C)c1nc(NCc2ccc(OC(F)(F)F)cc2)c(/N=N/c2ccc(Cl)cc2)c(N(C)C)n1 | OfChi-h | enzyme activity | inhibitor | fluorescence | 1 µM | inhibition | 85% |
| CC(C)Oc1ccc(S(=O)(=O)c2ccc(Oc3cc(OCC(N)=O)c(C(=O)C(Cl)Cl)cc3[N+](=O)[O-])cc2)cc1 | [Pyruvate dehydrogenase (acetyl-transferring)] kinase isozyme 3, mitochondrial (PDK3, Homo sapiens, UniProt Q15120) | enzyme activity | inhibitor | ATP luminescence | 10 µM | inhibition | 27.9% |
| O=C(NO)c1cc(F)cc(OS(=O)(=O)Oc2ccccc2)c1 | HDAC7 | enzyme activity | inhibitor | fluorescence | 10 µM | inhibition | 47% |
| O=C(Cn1cc(C=CC(=O)c2ccc(F)cc2)nn1)Nc1nc(-c2ccccc2)cs1 | 72 kDa type IV collagenase (MMP2, Homo sapiens, UniProt P08253) | enzyme activity | inhibitor |  | 0.5 µM | inhibition | 40.6% |
| O=C(NO)c1cncc(OS(=O)(=O)Oc2ccc3ccccc3c2)c1 | HDAC7 | enzyme activity | inhibitor | fluorescence | 10 µM | inhibition | 46% |
| Cc1cc([C@@H](C)Nc2ccccc2C(=O)O)c2nc(N3CCC(F)(F)CC3)c(C#N)c(=O)n2c1 | PRKCE | binding |  | competition with immobilised ligand | 10 µM | remaining binding | 100% |
| C=CC(=O)N1CCC(COCC(=O)N2CCN(c3nc(-c4cnc(N)nc4C(F)F)nc(N4CCOC[C@@H]4C)n3)CC2)CC1 | Epithelial discoidin domain-containing receptor 1 (DDR1, Homo sapiens, UniProt Q08345) | binding |  | competition with immobilised ligand | 1 µM | remaining binding | 99% |
